Source: ChEMBL document CHEMBL1153525, “Adenosine A2A receptor-antagonist/dopamine D2 receptor-agonist bivalent ligands as pharmacological tools to detect A2A-D2 receptor heteromers” (J Med Chem, 2009)
Calls of active or inactive are those of the source. The calls are words filed in the database; no cut-off is given here.

Experiments:
[1] = test system: Dopamine D2 receptor (Homo sapiens); test: Displacement of [3H]YM09151-2 from human A2aR/D2R (long isoform) heteromer expressed in mouse Ltk cells by scintillation counting
[2] = molecular target: Adenosine A2A receptor (Homo sapiens) (UniProt P29274); test: Displacement of [3H]ZM241385 from human A2aR/D2R (long isoform) coexpressed in mouse Ltk cells by scintillation counting; type: cell-based
Outline: (§1)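 Mouse Ltk fibroblasts were transiently transfected with human A2AR, human D2R (long isoform) or both, and membranes were prepared 48 h later. Membranes were incubated 2 h at 25 °C in 50 mM Tris-HCl pH 7.4 with 10 mM MgCl2 and 2 U/mL ADA, plus 2.1 nM [3H]ZM241385 or 1.9 nM [3H]YM09151-2 and 1 μM test compound. Bound ligand was counted after filtration and expressed as % of specific binding without displacer; three independent experiments.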
Target sequence in this assay (P29274 whole entry, canonical isoform): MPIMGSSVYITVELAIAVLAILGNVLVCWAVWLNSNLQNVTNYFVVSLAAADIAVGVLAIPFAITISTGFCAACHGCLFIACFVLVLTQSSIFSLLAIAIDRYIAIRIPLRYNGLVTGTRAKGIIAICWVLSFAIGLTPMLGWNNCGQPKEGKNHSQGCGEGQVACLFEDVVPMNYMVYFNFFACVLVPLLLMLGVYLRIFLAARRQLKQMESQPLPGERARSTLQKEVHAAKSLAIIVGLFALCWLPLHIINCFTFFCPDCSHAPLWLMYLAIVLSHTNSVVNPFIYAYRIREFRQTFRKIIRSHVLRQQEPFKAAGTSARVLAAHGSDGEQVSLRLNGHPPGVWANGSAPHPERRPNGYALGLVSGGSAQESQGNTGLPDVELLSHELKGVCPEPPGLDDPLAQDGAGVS

[3] = molecular target: Adenosine A2A receptor (Homo sapiens) (UniProt P29274); test: Displacement of [3H]ZM241385 from human A2aR expressed in mouse Ltk cells at 1 uM by scintillation counting relative to control; type: cell-based
Outline: as §1
Target sequence in this assay (P29274 whole entry, canonical isoform): as above

[4] = Displacement of [3H]ZM241385 from A2aR dimer in lamb striatum membrane assessed as high affinity macroscopic equilibrium dissociation constant by scintillation counting; type: cell membranes, Ovis aries
Outline: (§2)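 Lamb striatal membranes (0.3-0.5 mg protein/mL) were incubated 2 h at 25 °C in 50 mM Tris-HCl pH 7.4 with 10 mM MgCl2 and 2 U/mL ADA. Radioligand was 2.1 nM [3H]ZM241385 (A2AR) or 0.9 nM [3H]YM09151-2 (D2R), against 11 competitor concentrations from 0.1 nM to 50 μM in triplicate. Nonspecific binding used 50 μM unlabeled radioligand. After GF/C filtration, counts were fitted to a two-state dimer model for KDB1 and KDB2; three experiments.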

[5] = molecular target: Adenosine A2A receptor (Homo sapiens) (UniProt P29274); test: Agonist activity at human A2aR expressed in HEK293 cells assessed as cAMP accumulation at 10 uM
Target sequence in this assay (P29274 whole entry, canonical isoform): as above

[6] = Displacement of [3H]YM09151-2 from D2R (long isoform) dimer in lamb striatum membrane low affinity macroscopic equilibrium dissociation constant by scintillation counting; type: cell membranes, Ovis aries
Outline: as §2

[7] = Displacement of [3H]YM09151-2 from D2R (long isoform) dimer in lamb striatum membrane high affinity macroscopic equilibrium dissociation constant by scintillation counting; type: cell membranes, Ovis aries
Outline: as §2

[8] = molecular target: D(2) dopamine receptor (Homo sapiens) (UniProt P14416); test: Agonist activity at human D2R receptor expressed In HEK293 cells assessed as decrease in forskolin-induced cAMP level at 10 uM; type: functional, cell-based; set-up: scale not given: the % may be the effect or the level left
Outline: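 HEK-293 cells transiently transfected with human D2R (long isoform) were kept 16 h in serum-free medium, then used 48 h after transfection. Cells were preincubated 10 min at 37 °C with 50 μM zardaverine in serum-free medium with 10 mM MgCl2. Test ligand at 10 μM was added, then 10 μM forskolin for 15 min. Cells were extracted with HClO4 and cAMP was measured by [3H]cAMP assay, as % of forskolin-induced level; three independent experiments.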

[9] = molecular target: Adenosine A2A receptor (Homo sapiens) (UniProt P29274); test: Displacement of [3H]ZM241385 from human A2aR/D2R (long isoform) heteromer expressed in mouse Ltk cells by scintillation counting; type: cell-based
Outline: as §1
Target sequence in this assay (P29274 whole entry, canonical isoform): as above

[10] = molecular target: Adenosine A2A receptor (Homo sapiens) (UniProt P29274); test: Antagonist activity at human A2aR expressed in HEK293 cells assessed as inhibition of CGS-21680-induced cAMP production at 10 uM; type: functional, cell-based
Outline: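 Human A2AR was transiently expressed in HEK-293 cells, which were held 16 h serum-free with 1.5 U/mL ADA and used 48 h post-transfection. Cells were preincubated 10 min at 37 °C with 50 μM zardaverine, 10 mM MgCl2 and 1.5 U/mL ADA. Ligand at 10 μM was given alone, or 10 min before 200 nM CGS 21680 (10-15 min). cAMP was measured by [3H]cAMP assay, as % of CGS 21680 response; three independent experiments.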
Target sequence in this assay (P29274 whole entry, canonical isoform): as above

[11] = molecular target: Adenosine A2A receptor (Homo sapiens) (UniProt P29274); test: Displacement of [3H]ZM241385 from human A2AR expressed in mouse Ltk cells at 1 uM by scintillation counting relative to control
Target sequence in this assay (P29274 whole entry, looked up, canonical isoform): as the sequence (P29274 whole entry, canonical isoform) above

[12] = molecular target: D(2) dopamine receptor (Homo sapiens) (UniProt P14416); test: Displacement of [3H]YM09151-2 from human D2R expressed in mouse Ltk cells by scintillation counting relative to control; type: cell-based
Outline: as §1

D(2) dopamine receptor (Homo sapiens), sequence (P14416 whole entry, canonical isoform): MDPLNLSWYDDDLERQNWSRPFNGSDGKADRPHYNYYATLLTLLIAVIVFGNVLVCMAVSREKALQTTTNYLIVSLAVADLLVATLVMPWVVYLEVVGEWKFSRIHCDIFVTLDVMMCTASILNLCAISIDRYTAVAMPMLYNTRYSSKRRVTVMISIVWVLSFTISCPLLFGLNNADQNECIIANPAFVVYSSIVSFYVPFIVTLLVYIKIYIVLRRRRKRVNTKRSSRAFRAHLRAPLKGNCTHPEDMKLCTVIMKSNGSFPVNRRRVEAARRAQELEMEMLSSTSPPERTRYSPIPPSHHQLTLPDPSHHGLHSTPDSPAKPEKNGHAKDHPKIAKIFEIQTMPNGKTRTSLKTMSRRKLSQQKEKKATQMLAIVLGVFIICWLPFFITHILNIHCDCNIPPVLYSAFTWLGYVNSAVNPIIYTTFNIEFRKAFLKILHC

Row | SMILES | Activity [1] | Activity [2] | Activity [3] | Ki [4] | Activity [5] | Ki [6] | Ki [7] | Activity [8] | Activity [9] | Activity [10] | Activity [11] | Activity [12]
1 | CCCN(CCc1ccc(NC(=O)CCC(N)C(=O)NCCCCC(NC(=O)CCC(=O)NCCOCCOCCNC(=O)C(CCCCNC(=O)C(N)CCCCNC(=O)COc2ccc(-c3nc4c([nH]3)c(=O)n(CCC)c(=O)n4CCC)cc2)NC(C)=O)C(N)=O)cc1)C1CCc2c(O)cccc2C1 (centres undefined) | Active | Active | Active | 59 nM | inactive | 7000 nM | 1.1 nM | 87% | Active | Active | Active | inactive
2 | CCCN(CCc1ccc(NC(=O)CCC(N)C(=O)NCCCCC(NC(=O)CCC(=O)NCCOCCOCCNC(=O)CCC(=O)NCCOCCOCCNC(=O)CCC(=O)NCCOCCOCCNC(=O)C(CCCCNC(=O)C(N)CCCCNC(=O)COc2ccc(-c3nc4c([nH]3)c(=O)n(CCC)c(=O)n4CCC)cc2)NC(C)=O)C(N)=O)cc1)C1CCc2c(O)cccc2C1 (centres undefined) | Active | Active | Active | 50 nM | inactive | 500 nM | 1.8 nM | 78% | Active | Active | Active | inactive
